According to PMC4684772 (ACS chemical biology, 2015):
“Also recorded” adds a separate entry of the source. Values belong to the molecule of their own block, whether it stands above or below them.

Experiments:
[1] = test system: LUSQ cell lines (H157, H2170, H520, H596); experiment: cell viability; format: cell-based; conditions: for sensitivity regarding viability: H157 and H520 cells, Fig. S4
Summary of the method: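 Four LUSQ lines (H157, H2170, H520, H596) were exposed to the test compound for 72 hours and cell viability was measured. IC50 values for inhibition of viability were derived per line.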

CDK4 = conditions: cited from earlier work; for IC50: read-out: IC50 for CDK4 inhibition
CDK4/cyclin D1 = experiment: in vitro kinase assays for CDK4/cyclin D1 activity; format: biochemical; conditions: in vitro kinase assay CDK4/cyclin D1
PIK3C3 = PIK3C3 (Homo sapiens, UniProt Q8NEB9); experiment: in vitro kinase assay; format: biochemical
H157 cells = experiment: Rb Ser780 phosphorylation immunoblot; format: cell-based; conditions: 1 µM and 5 µM, 4 and 24 hours
H157 and H520 cells [2] = experiment: pSer473 AKT and pGSK3 Western blots; format: cell-based; conditions: 4 hours
H157 and H520 cells [3] = experiment: LC3 Western blots; format: cell-based; conditions: 48 hours
autophagic vesicles = experiment: quantitative analysis of autophagic vesicles by Cyto-ID; format: cell-based; conditions: 3 hour treatment
CDK9 = experiment: in vitro kinase assay; format: biochemical; conditions: in vitro kinase assays
PIK3CD = experiment: in vitro kinase assay; format: biochemical; conditions: in vitro kinase assays
CSNK2α2 = experiment: in vitro kinase assay; format: biochemical; conditions: in vitro kinase assays
PIK3R4 = experiment: dose-dependent binding competition with soluble drug; conditions: Fig. S3C
TNK1 = experiment: in vitro kinase assay; format: biochemical; conditions: in vitro kinase assays
AURKA = experiment: in vitro kinase assay; format: biochemical; conditions: in vitro kinase assays
GAK = experiment: dose-dependent binding competition with soluble drug; conditions: Fig. S3C

PIK3C3, sequence (Q8NEB9 whole entry): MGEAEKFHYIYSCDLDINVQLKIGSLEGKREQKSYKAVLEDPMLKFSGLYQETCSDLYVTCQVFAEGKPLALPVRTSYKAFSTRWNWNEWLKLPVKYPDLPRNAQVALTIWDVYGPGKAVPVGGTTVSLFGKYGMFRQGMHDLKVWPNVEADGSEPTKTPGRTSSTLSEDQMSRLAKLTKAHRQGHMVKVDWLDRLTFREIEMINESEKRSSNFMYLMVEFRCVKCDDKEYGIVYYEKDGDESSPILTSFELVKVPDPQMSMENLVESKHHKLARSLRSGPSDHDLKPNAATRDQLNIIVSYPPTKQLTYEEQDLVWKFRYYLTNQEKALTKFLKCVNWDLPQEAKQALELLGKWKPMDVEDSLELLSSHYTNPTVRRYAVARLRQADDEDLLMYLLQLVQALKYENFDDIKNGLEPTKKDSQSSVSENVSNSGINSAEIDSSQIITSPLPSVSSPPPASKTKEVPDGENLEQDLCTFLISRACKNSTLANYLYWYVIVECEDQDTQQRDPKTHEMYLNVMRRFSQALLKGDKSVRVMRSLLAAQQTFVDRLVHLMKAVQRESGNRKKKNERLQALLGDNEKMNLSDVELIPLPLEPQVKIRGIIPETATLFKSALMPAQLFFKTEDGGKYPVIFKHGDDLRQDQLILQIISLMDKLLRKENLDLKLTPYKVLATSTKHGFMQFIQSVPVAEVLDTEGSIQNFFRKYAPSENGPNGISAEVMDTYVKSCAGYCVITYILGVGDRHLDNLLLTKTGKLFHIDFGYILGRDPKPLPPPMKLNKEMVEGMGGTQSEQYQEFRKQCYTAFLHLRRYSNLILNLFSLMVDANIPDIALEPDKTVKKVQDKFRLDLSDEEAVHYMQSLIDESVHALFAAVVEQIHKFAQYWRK

Structure (SMILES): CCN1CCN(Cc2ccc(Nc3ncc(F)c(-c4cc(F)c5nc(C)n(C(C)C)c5c4)n3)nc2)CC1 [Abemaciclib, abemaciclib]
- effects on viability compared with palbociclib and ribociclib ([1]; LUSQ cell lines, Fig. S1): stronger effects
- fold more potent for CDK4 than palbociclib and ribociclib (CDK4): about 5 fold

Structure (SMILES): Nc1cc(C(F)(F)F)c(-c2cc(N3CCOCC3)nc(N3CCOCC3)n2)cn1 [BKM120]
- sensitivity regarding viability [1]: relative insensitivity

Structure (SMILES): CC[C@H](Nc1ncnc2[nH]cnc12)c1nc2cccc(F)c2c(=O)n1-c1ccccc1 [CAL-101]
- sensitivity regarding viability [1]: relative insensitivity

- CDK4 activity of coupleable analogues (CDK4/cyclin D1): conservation of their CDK4 activity
Structure (SMILES): CN(C)C(=O)c1cc2cnc(Nc3ccc(N4CCN(CCCN)CC4)cn3)nc2n1C1CCCC1 [c-ribociclib]

- IC50 (PIK3C3): 14800 nM
- validation as target, CDK9 (CDK9): new palbociclib targets
- validation as target, CSNK2α2 (CSNK2α2): new palbociclib targets
- interaction with PIK3R4 (PIK3R4): potent interactions
Structure (SMILES): CC(=O)c1c(C)c2cnc(Nc3ccc(N4CCNCC4)cn3)nc2n(C2CCCC2)c1=O [palbociclib]
- inhibition of Rb phosphorylation at S780 (H157 cells): effectively inhibited
- inhibition of phosphorylation of AKT S473 and its downstream target GSK3β (H157 and H520 cells [2]): dose-dependently inhibits
- lipidation of LC3 (LC3-II) (H157 and H520 cells [3]): increased
- number of autophagic vesicles (autophagic vesicles): increased
- validation as target, PIK3CD (PIK3CD): relatively weak; also recorded: new palbociclib targets
- cellular activity compared with ribociclib ([1]; LUSQ cell lines, 72 hours): somewhat more active

- validation as target, CDK9 (CDK9): potent
- validation as target, TNK1 (TNK1): potent
- inhibition of AURKA (AURKA): weakly inhibited
- interaction with GAK (GAK): potent interactions
Structure (SMILES): CN(C)C(=O)c1cc2cnc(Nc3ccc(N4CCNCC4)cn3)nc2n1C1CCCC1 [ribociclib]
- inhibition of Rb phosphorylation at S780 (H157 cells): effectively inhibited
